Source: article PMC12634867 (Neoplasia (New York, N.Y.), 2025)
Read-outs that look alike come from different tables or passages of the source.

What was measured:
[1] = plasma pharmacokinetics of single oral AZD5438 dosing in mice; format: in vivo; conditions: CBA, mouse, 37.5 mg/kg
[2] = clinical phase I tolerability, cancer patients; format: in vivo, human
CBA/CaJ mice [3] = test: multi-cycle cisplatin ototoxicity mouse model, ABR; format: in vivo
CBA/CaJ mice [4] = test: multi-cycle cisplatin ototoxicity mouse model, DPOAE; format: in vivo; conditions: any combination group
CBA/CaJ mice [5] = test: multi-cycle cisplatin ototoxicity mouse model, hair cell counts; format: in vivo
CBA/CaJ mice [6] = test: multi-cycle cisplatin ototoxicity mouse model, survival and general condition; format: in vivo
NCCIT cells = test: NCCIT cell confluence; format: cell-based, human; conditions: for IC50: read-out: IC50, NCCIT cells
JKT1 cells = test: MTT cell viability, JKT1; format: cell-based; conditions: ∼0.02-100 μM AZD5438 together with cisplatin, 24 h MTT
SEM-1 cells = test: MTT cell viability, SEM-1; format: cell-based; conditions: ∼0.02-100 μM AZD5438 together with cisplatin, 24 h MTT
[7] = system: NCCIT tumor-bearing SCID mice; test: NCCIT xenograft mouse model; format: in vivo
Method in brief: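 Male SCID mice aged 12 wk were implanted s.c. with 1 × 10⁷ NCCIT cells in 1:1 Matrigel. At mean tumor size ~100 mm³, they were randomized into four groups (n = 10). […] Oral test compound or vehicle (10% DMSO/5% Tween-80/40% PEG-300/45% saline) was given b.i.d. on days 1–3. Cycles lasted 7 days, three in all. Caliper volumes normalized to baseline; two-way ANOVA with Tukey.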

cochlear explants = conditions: read-out: EC50 in cochlear explants; protection against cisplatin; cited from earlier work
cyclin E/CDK2 = conditions: read-out: in vitro IC50 against cyclin E/CDK2; cited from earlier work
cyclin B1/CDK1 = conditions: read-out: in vitro IC50 against cyclin B1/CDK1; cited from earlier work
cyclin D1/CDK4 = conditions: read-out: in vitro IC50 against cyclin D1/CDK4; cited from earlier work
[8] = cited from earlier work
[9] = single dose, healthy male volunteers; cited from earlier work
[10] = cited from earlier work; remark: listed apart in the source
[11] = system: IMR-32, SH-SY5Y, SKN-AS, SHP-77, H115, A549, Kelly, JKT1, NCCIT; conditions: neuroblastoma, lung and testicular origins; cited from earlier work
FVB mice = conditions: cited from earlier work
[12] = system: noise-induced hearing loss (NIHL) model; conditions: cited from earlier work
mice = conditions: cited from earlier work
phosphorylated Rb = conditions: cited from earlier work
cyclin A/CDK2 = conditions: read-out: in vitro IC50 against cyclin A/CDK2; cited from earlier work
CBA/CaJ model = CBA/CaJ model and retrospective human study; cited from earlier work

For `Cc1ncc(-c2ccnc(Nc3ccc(S(C)(=O)=O)cc3)n2)n1C(C)C` [AZD5438], the Cmax [1] was 1470 ± 916 ng/mL, the concentration at 2 h [1] was 621 ± 305 ng/mL and the concentration at 3 h [1] was 510 ± 135 ng/mL. The “estimated MTD” value ([2]; cancer patients, four times daily (QID), conjectured from NTDs) was 20 to 90 mg, the “human equivalent (tolerated) mouse dose” value ([2]; extrapolated from tolerated Cmax) was at most 9.4 mg/kg and the Cmax ([2]; human, plasma, oral) was under 300 ng/mL. The “ABR wave 1 amplitudes, protection vs cisplatin only” value (CBA/CaJ mice [3]; any combination group) was “no significant protection”, the “ABR wave 1 latency, improvement vs cisplatin only” value (CBA/CaJ mice [3]; combination groups, all levels at 8 and 16 kHz) was “did not reveal significant improvements” and the “DPOAE amplitudes input and output analysis, protection vs cisplatin only” value (CBA/CaJ mice [4]) was “no significant protection”. The “DPOAE thresholds and amplitudes, protection vs cisplatin only” value (CBA/CaJ mice [4]) was “no significant protection”, the “reduction of cisplatin-induced outer hair cell loss” value (CBA/CaJ mice [5]; AZD5438 co-treated groups, 32 kHz region) was “did not significantly reduce cisplatin-induced outer hair cell loss” and the “inner hair cell loss” value (CBA/CaJ mice [5]; all groups) was “none of the groups caused any inner hair cell loss”. The “adverse effects based on body weight or behavior” value (CBA/CaJ mice [6]; co-treated animals (Fig. 2, Fig. 3)) was “no significant adverse effects”, the “mortality during the entire experiments” value (CBA/CaJ mice [6]; multi-cycle cisplatin + AZD5438 b.i.d.) was “Only a few mice mostly in the cisplatin + 37.5 mg/kg AZD5438 group died” and the IC50 (NCCIT cells; Homo sapiens, NCCIT, 40 h) was 1.38 µM. For the same compound, the “cell death of combination vs either drug alone” value (NCCIT cells; cisplatin 5 μM + AZD5438 3 μM, 40 h) was “significantly higher cell death”, the “interference with cisplatin tumor cell loss, JKT1” value (JKT1 cells) was “no substantial interferences” and the “interference with cisplatin tumor cell loss, SEM-1” value (SEM-1 cells) was “no substantial interferences”. The “tumor volume, cisplatin + AZD5438 vs cisplatin only” value ([7]; 9.4 mg/kg b.i.d. oral + cisplatin 3 mg/kg) was “no significant differences”, the tumor volume ([7]; AZD5438 only, 9.4 mg/kg b.i.d. oral, vs vehicle) was “increased at similar rates” and the body weight ([7]; cisplatin + AZD5438 vs cisplatin only) was “trend of body weight loss more than the cisplatin only group, although insignificantly”. The survival ([7]; combination group and AZD5438 only group, 9.4 mg/kg b.i.d.) was “several deaths occurred”, the EC50 (cochlear explants) was 5 nM and the IC50 (cyclin E/CDK2) was 6 nM. The IC50 (cyclin B1/CDK1) was 16 nM, the IC50 (cyclin D1/CDK4) was 450 nM and the “dose-dependent linear Cmax values” ([8]; oral, animal and human studies) was 5 to 1,000 ng/mL. The Tmax ([8]; plasma, single oral dose) was 30 to 180 min, the “maximum tolerated dose (MTD)” value [9] was 80 mg and the well tolerated dose ([10]; cancer patient cohort, QID one day weekly) was at most 90 mg. For the same compound, the “non-tolerated dose (NTD)” value ([10]; cancer patients, four times (QID) for one day per week) was over 90 mg, the “non-tolerated dose (NTD)” value ([10]; cancer patients, four times daily for at least 14 and 28 consecutive days) was 40 mg and the adverse events ([10]; continuous dosing, 40 mg QID, cancer patients) was “gastrointestinal in origin, including profound anorexia and fatigue in some patients, accompanied by nausea and vomiting”. For the same compound, the “interference with cisplatin's tumor killing in nine cancer cell lines” value [11] was “does not interfere”, the “protection against CIHL” value (FVB mice; oral 75 mg/kg once daily for three days) was “significantly protected against CIHL at 32 kHz” and the “cisplatin-induced hearing loss (ABR thresholds at 32 kHz)” value (FVB mice; transtympanic 50 µM, one hour before and 24 h after cisplatin) was “significantly attenuated cisplatin-induced hearing loss”. For the same compound, the “protection in NIHL model, co-treatment with dabrafenib” value ([12]; AZD5438 and dabrafenib, preservation at 8, 16 and 32 kHz) was “enhanced protection”, the “auditory thresholds in NIHL model” value ([12]; oral 75 mg/kg) was “improved auditory thresholds at 8 and 16 kHz” and the cisplatin-induced nephrotoxicity (mice) was “protected against cisplatin-induced nephrotoxicity”. The “time after administration within which phosphorylated Rb was modulated” value (phosphorylated Rb) was 1 to 3 h and the IC50 (cyclin A/CDK2) was 45 nM.
For `CC(C)c1c(C(=O)Nc2ccccc2)c(-c2ccccc2)c(-c2ccc(F)cc2)n1CC[C@@H](O)C[C@@H](O)CC(=O)O` [atorvastatin], the auditory protection (CBA/CaJ model) is listed as 5–8 dB.
In the case of `N.N.[Cl][Pt][Cl]` [cisplatin, cis-diamminedichloroplatinum (II)], the IC50 (NCCIT cells; single agent, confluency over 40 h) is given as 9 µM, the tumor volume ([7]; cisplatin only, 3 mg/kg, two days per week) is given as “completely obliterated the tumor volumes” and the auditory threshold elevations (FVB mice; single IP cisplatin 30 mg/kg, 8, 16 and 32 kHz) is given as 5–20 dB.
